This is an account of results in PubChem BioAssay.

Structures are written as SMILES. Active and inactive are the calls of the source.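 How the source made its calls, unless noted: active means GFP response above 150% of the DMSO level; inconclusive means fewer than 70 events counted for a yeast strain; inactive means the rest.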

Assay [1] is described as follows: hit retest on RPL19A-GFP reporter strain – cell-based, S. cerevisiae, flow cytometry, cherry picks, mother/daughter gates, confirmation (AID 2270;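 active means GFP response below 50% of the DMSO control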). As to conditions: 3 h, at 10 µM, stronger effect = lower value, 100 = same GFP as DMSO wells. Background: In flow cytometry, cells or beads pass a laser one at a time.
Assay [2] can be described thus: yeast TOR pathway reporter LAP4-GFP change – cell-based, cherry picks, flow cytometry, mother/daughter gates, confirmation (AID 2271;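 active means GFP response above 150% of the DMSO control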;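 further: ratio of sample to DMSO plate mean so 100% equals DMSO level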). Conditions: S. cerevisiae LAP4-GFP strain, 3 h, at 10 µM, stronger effect = higher value, 100 means same as DMSO control. Summed up: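 Material: Alexa Fluor 633-labelled Saccharomyces cerevisiae GFP-fusion strain, single-plex | Amount: Yeast cells seeded at OD600 of 0.2 | Buffer or medium: SC growth medium | Schedule: 3 h exposure, 30 °C | Measured by: HT flow cytometry, GFP fluorescence channel | Evaluation: % GFP response vs DMSO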

A short description of assay [3]: TOR pathway reporter MEP2-GFP, retest of hits – S. cerevisiae, flow cytometry GFP, cherry picks, confirmation (AID 2272;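 active means GFP response above 150% of the DMSO control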;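 further: ratio of well signal to plate DMSO mean so 100% equals DMSO level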). As to conditions: S. cerevisiae MEP2-GFP strain, 3 h, at 10 µM, stronger effect = higher value.
Assay [4] is described as follows: yeast AGP1-GFP fluorescence change, single-dose – cell-based, flow cytometry, S. cerevisiae, cherry picks, confirmation (AID 2273).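 Further: median GFP channel fluorescence over the whole cell population gate.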 As to conditions: S. cerevisiae AGP1-GFP strain, 3 h, at 10 µM.
The nature of assay [5]: TOR pathway CIT2 reporter hit retest – S. cerevisiae, GFP fusion, cherry picks, mother/daughter gates, confirmation (AID 2274). Conditions: S. cerevisiae CIT2-GFP strain, flow cytometry, 3 h, at 10 µM, stronger effect = higher value.
Setting [6] is: measured here: daughter cell gate.
[7] abbreviates: measured here: mother cell gate.
The mark [8] stands for this setting: measured here: daughter cell gate response.
Setting [9] is: measured here: mother cell gate response.

`Cc1ccc(N2C(=O)CC(Sc3ncn[nH]3)C2=O)cc1C` (centres undefined): the GFP response vs DMSO in assay [1] is 106% (inactive); in assay [1] (setting [6]) it was 111%; in assay [1] (setting [7]), 101%; in assay [3] it was 109% (inactive). The results for the GFP response relative to DMSO in assay [2], in assay [2] (setting [8]) and in assay [2] (setting [9]) were 137% (inactive), 133% and 140%, respectively. Further, the GFP response, % of DMSO in assay [4] was 100% (inactive); in assay [5] it was 104% (inactive); in assay [5] (setting [6]), 112%; in assay [5] (setting [7]) it was 97.3%.

On to `O=C(c1ccccc1F)N1CCN(c2ccccc2)CC1`, for which the GFP response vs DMSO is 97% (inactive) in assay [1], 97.9% in assay [1] (setting [6]), 97.6% in assay [1] (setting [7]) and 105% (inactive) in assay [3]. For the same molecule, the values for the GFP response relative to DMSO in assay [2], in assay [2] (setting [8]) and in assay [2] (setting [9]) were 99.2% (inactive), 101% and 98.3%, respectively. The GFP response, % of DMSO in assay [4] was 95.2% (inactive); in assay [5], 98.3% (inactive); in assay [5] (setting [6]), 101%; in assay [5] (setting [7]) it was 98.5%.

`O=C(CCc1nc(-c2ccccc2)no1)Nc1cc(C(F)(F)F)ccc1Cl`: the GFP response vs DMSO was 105% (inactive) in assay [1], 105% in assay [1] (setting [6]), 103% in assay [1] (setting [7]) and 105% (inactive) in assay [3]. In addition, the results for the GFP response relative to DMSO in assay [2], in assay [2] (setting [8]) and in assay [2] (setting [9]) were 91.9% (inactive), 91% and 92%, respectively. For the same molecule, the GFP response, % of DMSO in assay [4] is 102% (inactive); in assay [5], 112% (inactive); in assay [5] (setting [6]), 108%; in assay [5] (setting [7]) it was 110%.

Regarding `O=C1[C@@H]2C3C=CC(O3)[C@@H]2C(=O)N1c1ccccc1`, the GFP response vs DMSO is 101% (inactive) in assay [1], 102% in assay [1] (setting [6]), 100% in assay [1] (setting [7]) and 101% (inactive) in assay [3]. In addition, the GFP response relative to DMSO in assay [2] is 107% (inactive); in assay [2] (setting [8]), 107%; in assay [2] (setting [9]) it was 109%. Besides, the GFP response, % of DMSO in assay [4] was 107% (inactive); in assay [5], 100% (inactive); in assay [5] (setting [6]), 101%; in assay [5] (setting [7]) it was 100%.

Turning to `CCOC(=O)c1ccc(NC(=O)c2ccc3c(c2)C(=O)N(Cc2cccnc2)C3=O)cc1`, the GFP response vs DMSO in assay [1] is 100% (inactive); in assay [1] (setting [6]) it was 99.6%; in assay [1] (setting [7]), 100%; in assay [3] it was 102% (inactive). Besides, the GFP response relative to DMSO in assay [2] was 94.1% (inactive); in assay [2] (setting [8]) it was 96%; in assay [2] (setting [9]), 94%. Besides, the GFP response, % of DMSO was 99.3% (inactive) in assay [4], 99.7% (inactive) in assay [5], 101% in assay [5] (setting [6]) and 98.5% in assay [5] (setting [7]).

For the molecule `O=C(c1ccccc1F)N1CCN(c2ccccc2F)CC1`, the GFP response vs DMSO in assay [1] is 101% (inactive); in assay [1] (setting [6]), 99.8%; in assay [1] (setting [7]), 102%; in assay [3] it was 100% (inactive). The GFP response relative to DMSO is 98.7% (inactive) in assay [2], 100% in assay [2] (setting [8]) and 99.3% in assay [2] (setting [9]). Further, the GFP response, % of DMSO was 95% (inactive) in assay [4], 104% (inactive) in assay [5], 105% in assay [5] (setting [6]) and 105% in assay [5] (setting [7]).

As to `COc1cc(NC(=O)c2ccccc2)ccc1NC(=O)c1cc2ccccc2o1`, the GFP response vs DMSO in assay [1] is 98.7% (inactive); in assay [1] (setting [6]) it was 98.7%; in assay [1] (setting [7]) it was 97.8%; in assay [3], 103% (inactive). Further, the GFP response relative to DMSO in assay [2] was 94.1% (inactive); in assay [2] (setting [8]), 97.5%; in assay [2] (setting [9]) it was 92.3%. Besides, the GFP response, % of DMSO in assay [4] is 101% (inactive); in assay [5] it was 100% (inactive); in assay [5] (setting [6]) it was 95.8%; in assay [5] (setting [7]), 100%.

For `CN(Cc1ccccc1)S(=O)(=O)c1ccc(C(=O)Nc2nnc(C3CC3)o2)cc1`, the GFP response vs DMSO in assay [1] was 103% (inactive); in assay [1] (setting [6]) it was 102%; in assay [1] (setting [7]), 105%; in assay [3] it was 96.8% (inactive). Further, the GFP response relative to DMSO in assay [2] is 98.2% (inactive); in assay [2] (setting [8]) it was 99.1%; in assay [2] (setting [9]), 97.3%. Further, the GFP response, % of DMSO was 99.2% (inactive) in assay [4], 102% (inactive) in assay [5], 103% in assay [5] (setting [6]) and 102% in assay [5] (setting [7]).

On to `COc1ccccc1OC(C)C(=O)Nc1ccccc1C(=O)NCC1CCCO1` (centres undefined), for which the GFP response vs DMSO in assay [1] is 97% (inactive); in assay [1] (setting [6]) it was 95.2%; in assay [1] (setting [7]) it was 97.2%; in assay [3] it was 99.5% (inactive). Also, the GFP response relative to DMSO was 97.7% (inactive) in assay [2], 97.9% in assay [2] (setting [8]) and 97.5% in assay [2] (setting [9]). Besides, the GFP response, % of DMSO in assay [4] was 103% (inactive); in assay [5], 97.8% (inactive); in assay [5] (setting [6]) it was 98.3%; in assay [5] (setting [7]), 96.8%.
